Test results as given in ChEMBL document CHEMBL5370613, “Phenyl dialkynylcarbinols, a Bioinspired Series of Synthetic Antitumor Acetylenic Lipids” (J Med Chem, 2023).
Calls of active or inactive are those of the source. The rule behind the calls is not given here.

What was measured:
[1] = Drug localization in HSD17B11 inactivated human U2OS cell membranes assessed as increase in fluorescence by measuring HSD17B11-mediated bioactivation at 1 uM incubated for 2 hrs by AlexaFluor488-azido based microscopic analysis; set-up: species or system Membrane
In short: (§1)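 WT or CRISPR HSD17B11-KO U2OS on coverslips treated 2 h at 1 μM, fixed 15 min in 2% PFA, permeabilised with 0.2% Triton X-100, clicked in situ with azido-AlexaFluor488, DAPI counterstained; fluorescence imaged.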

[2] = Half life in female CD-1 mouse at 5 mg/kg, iv measured for 480 mins by LC-MS/MS analysis; assay type: ADME, organism-based; conditions: in vivo
In short: (§2)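 Female (or male, as per line) CD-1 mice, 3 per time point, given a single 5 mg/kg dose in 10% Kolliphor EL in saline (injections) or water (oral). Blood sampled 5–480 min; plasma extracted with CH₃CN and quantified by LC-MS/MS (ESI+, m/z 251.20) against a calibration curve in extracted plasma; parameters by non-compartmental analysis.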

[3] = Clearance in female CD-1 mouse at 5 mg/kg, iv measured for 480 mins by LC-MS/MS analysis; assay type: ADME, organism-based; conditions: in vivo; in short: as §2
[4] = Volume of distribution at steady state in female CD-1 mouse at 5 mg/kg, iv measured for 480 mins by LC-MS/MS analysis; assay type: ADME, organism-based; conditions: in vivo, read-out: Vdss
In short: (§3)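 CD-1 mice (female for all routes, male for IV and PO) were dosed at 5 mg/kg in 10% Kolliphor EL in saline (injections) or water (oral), 3 mice per time point. Blood was taken at 5–480 min, and plasma was extracted with acetonitrile. LC-MS/MS positive ESI, m/z 251.20. Parameters came from non-compartmental analysis with a plasma calibration curve.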

[5] = Cmax in female CD-1 mouse at 5 mg/kg, po measured for 480 mins by LC-MS/MS analysis; assay type: ADME, organism-based; set-up: dose 5 mg/kg, time 480 min, route po; conditions: in vivo; in short: as §2
[6] = Half life in female CD-1 mouse at 5 mg/kg, po measured for 480 mins by LC-MS/MS analysis; assay type: ADME, organism-based; conditions: in vivo; in short: as §2
[7] = Clearance in female CD-1 mouse at 5 mg/kg, po measured for 480 mins by LC-MS/MS analysis; assay type: ADME, organism-based; conditions: in vivo; in short: as §2
[8] = AUC in female CD-1 mouse at 5 mg/kg, po measured for 480 mins by LC-MS/MS analysis; assay type: ADME, organism-based; set-up: dose 5 mg/kg, time 480 min, route po; conditions: in vivo; in short: as §2
[9] = Oral bioavailability in female CD-1 mouse at 5 mg/kg measured for 480 mins by LC-MS/MS analysis; assay type: ADME, organism-based; conditions: in vivo; in short: as §3
[10] = Clearance in female CD-1 mouse at 5 mg/kg, ip measured for 480 mins by LC-MS/MS analysis; assay type: ADME, organism-based; conditions: in vivo; in short: as §2
[11] = Bioavailability in female CD-1 mouse at 5 mg/kg, ip measured for 480 mins by LC-MS/MS analysis; assay type: ADME, organism-based; conditions: in vivo; in short: as §2
[12] = Half life in female CD-1 mouse at 5 mg/kg, sc measured for 480 mins by LC-MS/MS analysis; assay type: ADME, organism-based; conditions: in vivo; in short: as §2
[13] = Tmax in female CD-1 mouse at 5 mg/kg, sc measured for 480 mins by LC-MS/MS analysis; assay type: ADME, organism-based; conditions: in vivo
In short: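 Female (IP, SC, PO) or male (PO) CD-1 mice received 5 mg/kg in 10% Kolliphor EL vehicle, 3 mice per time point. Plasma was sampled at 5, 15, 30, 60, 120, 360 and 480 min, acetonitrile-extracted and quantified by LC-MS/MS against a calibration in extracted plasma. Tmax was the time of the observed maximum concentration.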

[14] = Clearance in female CD-1 mouse at 5 mg/kg, sc measured for 480 mins by LC-MS/MS analysis; assay type: ADME, organism-based; conditions: in vivo; in short: as §2
[15] = Bioavailability in female CD-1 mouse at 5 mg/kg, sc measured for 480 mins by LC-MS/MS analysis; assay type: ADME, organism-based; conditions: in vivo; in short: as §2
[16] = Half life in male CD-1 mouse at 5 mg/kg, iv measured for 480 mins by LC-MS/MS analysis; assay type: ADME, organism-based; conditions: in vivo; in short: as §2
[17] = AUC in male CD-1 mouse at 5 mg/kg, po measured for 480 mins by LC-MS/MS analysis; assay type: ADME, organism-based; set-up: time 480 min, dose 5 mg/kg, route po; conditions: in vivo; in short: as §2
[18] = Oral bioavailability in male CD-1 mouse at 5 mg/kg measured for 480 mins by LC-MS/MS analysis; assay type: ADME, organism-based; conditions: in vivo; in short: as §3
[19] = Toxicity in Balb/c mouse assessed as sign of toxicity administered as three escalating doses of 2 to 10 mg/kg, iv per week and measured for 10 days; assay type: organism-based; conditions: in vivo, 240 h, dose 2-10 mg/kg, time 10 day
In short: (§4)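 Female adult Balb/c mice, 6 per group, received IV injections 3 times weekly for 3 weeks at 2, 5 or 10 mg/kg. Dosing solutions were 0.4, 1 and 2 mg/mL in saline with 10% Cremophor, given at 5 mL/kg, with IP substitution when IV was impossible. Mice were weighed thrice weekly and observed daily, with necropsy at endpoint.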

[20] = Toxicity in Balb/c mouse assessed as reduction in body weight at 10 mg/kg, iv administered 3 times per week and measured on day 15; assay type: organism-based; set-up: scale not given: the % may be the effect or the level left; conditions: in vivo, 360 h, time 15 day; in short: as §4
[21] = Toxicity in Balb/c mouse assessed as deteriorated health state with shaggy coat and diarrhea at 10 mg/kg, iv administered 3 times per week and measured on day 15; assay type: organism-based; conditions: in vivo, 360 h, time 15 day; in short: as §4
[22] = test system: U2OS; assay: Cytotoxicity against human U2OS cells with HSD17B11 knockout complemented with GFP assessed as cell viability at 1 uM incubated for 72 hrs by SRB assay relative to control; assay type: functional; conditions: read-out: Activity
In short: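 U2OS HSD17B11-KO cells stably complemented with GFP, HSD17B11-GFP or HSD17B13-GFP, exposed to 1 μM compound for 72 h in complete medium; viability read by SRB assay, in three independent experiments.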

[23] = Drug localization in wild type human U2OS cell membranes assessed as increase in fluorescence by measuring HSD17B11-mediated bioactivation at 1 uM incubated for 2 hrs by AlexaFluor488-azido based microscopic analysis; set-up: species or system Membrane; in short: as §1
[24] = test system: U2OS; assay: Activation of unfolded protein response in human U2OS cells assessed as increase in HSP70 accumulation at 1 uM incubated for 2 to 6 hrs by immunoblotting analysis; assay type: functional, cell-based; conditions: time 2-6 hrs
In short: (§5)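 U2OS cells in complete growth medium treated at 1 μM for the indicated times, with 50 μM z-VAD-fmk added 1 h beforehand where stated; lysed in SDS buffer (Tris-HCl pH 6.8, 4% SDS) and immunoblotted, detected with HRP secondary antibodies and chemiluminescence.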

[25] = test system: U2OS; assay: Induction of apoptosis in human U2OS cells assessed as PARP-1 cleavage at 1 uM incubated for 24 hrs by immunoblot analysis; assay type: functional, cell-based
In short: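 U2OS cells in complete medium were given 1 μM for the indicated times. Whole-cell extracts in SDS lysis buffer were immunoblotted for UPR and apoptosis markers, including caspase-dependent PARP-1 cleavage, with chemiluminescent detection.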

[26] = test system: U2OS; assay: Activation of unfolded protein response in human U2OS cells assessed as decrease in full length ATF6 at 1 uM incubated for 12 hrs in presence of z-VAD-fmk by immunoblotting analysis; assay type: functional, cell-based; in short: as §5
[27] = test system: U2OS; assay: Induction of ER stress in human U2OS cells expressing Ub-G76V-YFP substrate assessed as inhibition of ubiquitin-proteasome system by measuring increase in […]-positive cells at 1 uM incubated for 4 hrs by flow cytometry analysis relative to control; assay type: functional; set-up: scale not given: the % may be the effect or the level left
In short: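 U2OS stably expressing Ub-G76V-YFP treated 4 h at 1 μM in complete medium (50 nM bortezomib as reference); trypsinised, fixed in 2% PFA, ≥32 000 cells acquired by flow cytometry; YFP-positive gate set on untreated cells.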

C#C[C@H](O)C#Cc1ccc(CCCCCCCC)cc1
Drug uptake [1]: Not Active | half-life [2]: 40 min | clearance [3]: 47 mL/min/kg | Vd [4]: 1.5 L/kg | Cmax [5]: 200 nM | half-life [6]: 33 min | CL/F [7]: 1460 mL/min/kg | AUC at 8 h [8]: 57.2 ng·h/mL | bioavailability [9]: 3.3% | CL/F [10]: 414 mL/min/kg | bioavailability [11]: 26% | half-life [12]: 147 min | Tmax [13]: 60 min | CL/F [14]: 675 mL/min/kg | bioavailability [15]: 16% | half-life [16]: 54 min | AUC at 8 h [17]: 47.4 ng·h/mL | bioavailability [18]: 6.1% | Activity [19]: Non-Toxic | Activity [20]: -18% | Activity [21]: Toxic | viability at 1 µM [22]: 90% | Drug uptake [23]: Not Active | Activity [24]: Active | Activity [25]: Active | Activity [26]: Active | Activity [27]: 87.5%
